{"data": "Published values pooled from the literature", "medium": "plasma", "note": "Lines come from different studies, so protocols differ."}
{"Structure (SMILES)": "CN(C)C(=O)c1cc2cnc(Nc3ccc(-c4ccc5c(=O)cc(N6CCOCC6)oc5c4)cc3)nc2n1C1CCCC1.Cl", "host": "BALB/c mouse", "route": "oral", "dose": "20 mg/kg", "quantity": "CL/F", "value": "43.3 mL/min/kg"}
{"Structure (SMILES)": "O=C1CCC(N2Cc3cc(CO)c(F)cc3C2=O)C(=O)N1 (centres unmarked)", "host": "male CD-1 mouse", "route": "intravenous", "dose": "1 mg/kg", "quantity": "C0", "value": "2190 ng/mL"}
{"Structure (SMILES)": "COc1ccc(N(Cc2csc(-c3ccccc3)n2)C(=O)CCCCCC(=O)NO)cc1", "host": "female Sprague-Dawley rat", "route": "oral", "dose": "30 mg/kg", "quantity": "Tmax", "value": "1 h"}
{"Structure (SMILES)": "Cc1ncsc1-c1ccc([C@H](C)NC(=O)[C@@H]2C[C@@H](O)CN2C(=O)[C@@H](NC(=O)CCc2ccc(C#Cc3ccc(C(=O)NCCCn4cc(-c5ccc6c(c5)CCN6C(=O)Cc5cccc(OC(F)(F)F)c5)c5c(N)ncnc54)cc3)cn2)C(C)(C)C)cc1", "host": "male C57BL/6 mouse", "route": "intravenous", "dose": "1 mg/kg", "quantity": "clearance", "value": "2.5 mL/min/kg"}
{"Structure (SMILES)": "C[C@H]1Oc2cc(cnc2N)-c2c(nn(C)c2C#N)CN(C)C(=O)c2ccc(F)cc21", "host": "male Sprague-Dawley rat", "route": "oral", "dose": "10 mg/kg", "setting": "single dose", "quantity": "Tmax", "value": "1.36 h"}
{"Structure (SMILES)": "Cc1ccc(OCC(=O)N[C@@H](Cc2c[nH]c3ccccc23)C(=O)OC(C)C)cc1", "host": "male Sprague-Dawley mouse", "route": "oral", "dose": "20 mg/kg", "quantity": "clearance", "value": "32.3 mL/min/kg"}
{"Structure (SMILES)": "C=CCn1c(=O)c2cnc(Nc3ccc(N4CCN(C)CC4)cc3)nc2n1-c1ccc2c(n1)[C@@](O)(CC)CC2", "host": "dog", "route": "oral", "dose": "10 mg/kg", "quantity": "Cmax", "value": "2100 nM"}
{"Structure (SMILES)": "NCc1cc2c(cc1F)C(=O)N(C1CCC(=O)NC1=O)C2 (centres unmarked)", "host": "male CD-1 mouse", "route": "intravenous", "dose": "1 mg/kg", "quantity": "C0", "value": "2000 ng/mL"}
{"Structure (SMILES)": "Cc1ncsc1-c1ccc([C@H](CC(=O)N2CCN(c3ccc(C#Cc4ccc(C(=O)N5CCC(n6cc(-c7ccc8c(c7)CCN8C(=O)Cc7cccc(OC(F)(F)F)c7)c7c(N)ncnc76)CC5)cc4)cn3)CC2)NC(=O)[C@@H]2C[C@@H](O)CN2C(=O)[C@@H](NC(=O)C2(F)CC2)C(C)(C)C)cc1", "host": "male C57BL/6 mouse", "route": "intravenous", "dose": "1 mg/kg", "quantity": "clearance", "value": "2.3 mL/min/kg"}
{"Structure (SMILES)": "OCc1nc2ccc(NCc3ccc(C(F)(F)F)cc3)cc2[nH]1", "host": "male BALB/c mouse", "route": "intravenous", "dose": "1 mg/kg", "quantity": "CL/F", "value": "61.7 mL/min/kg"}
{"Structure (SMILES)": "NCc1ccc(-c2nn(Cc3ccccc3)c3ccccc23)o1", "host": "male CD-1 mouse", "route": "intravenous", "dose": "5 mg/kg", "quantity": "C0", "value": "1520 ng/mL"}
{"Structure (SMILES)": "CCOC(=O)C1=C(CN2CCC[C@@H]2C(=O)Nc2ccc(B(O)O)cc2)NC(c2nccs2)=N[C@H]1c1ccc(F)cc1Br", "host": "CD-1 mouse", "route": "intravenous", "dose": "2 mg/kg", "quantity": "C0", "value": "2160 ng/mL"}
{"Structure (SMILES)": "OCc1ccc(-c2nn(Cc3ccccc3)c3ccccc23)o1", "host": "male CD-1 mouse", "route": "intravenous", "dose": "5 mg/kg", "quantity": "C0", "value": "5100 ng/mL"}
{"Structure (SMILES)": "COc1cc(-c2cc(C(C)=O)n3ccccc23)c(OC)cc1Cn1ccnc1", "host": "male Sprague-Dawley rat", "route": "intravenous", "dose": "5 mg/kg", "quantity": "Tmax", "value": "0.016 h"}
